We go through two molecules from ChEMBL document CHEMBL4118249, “Discovery and Identification of Small Molecules as Methuosis Inducers with in Vivo Antitumor Activities” (J Med Chem, 2018).

pIC50: −log10 of the molar value.

The test system of series [1] is Mus musculus. Description: Toxicity in ICR mouse assessed as effect on ALT level in serum at 20 mg/kg, iv administered once daily for 12 days. The conditions noted are these: in vivo, 288 h. The class given is organism-based. The essentials: (§1)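 Healthy ICR mice dosed at 20 mg/kg for 12 days; normal tissues examined for vacuoles, body weight and blood chemistry assessed.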

The subject of series [2] is Mus musculus. Description: Induction of vacuolization in ICR mouse at 20 mg/kg, iv administered once daily for 12 days measured post last dose by H and E staining based light microscopic method. The class given is organism-based. As to conditions: in vivo, 288 h. A digest of the protocol: as §1
Series [3] has as its system Mus musculus. Kind of series: Toxicity in ICR mouse assessed as effect on AST level in serum at 20 mg/kg, iv administered once daily for 12 days. As to conditions: in vivo, 288 h. The series is classed as organism-based. A digest of the protocol: as §1
Series [4] concerns Mus musculus. Description: Toxicity in ICR mouse assessed as body weight loss at 20 mg/kg, iv administered once daily for 12 days. The class given is organism-based. The conditions noted are these: in vivo, 288 h. A digest of the protocol: as §1
The subject of series [5] is MDA-MB-231. Description: Induction of methuosis in human MDA-MB-231 cells assessed as increase in vacuole formation at 1 uM after 24 hrs by phase contrast microscopic analysis relative to control. The series is classed as functional.
For a further series, the system named is MDA-MB-435S. Kind of series: Antiproliferative activity against human MDA-MB-435S cells after 48 hrs by MTS assay. The series is classed as functional, cell-based. A general note: Tetrazolium dyes change colour on reduction, which living cells bring about.
The next series deals with MCF7. Kind of series: Antiproliferative activity against human MCF7 cells after 48 hrs by MTS assay. The class given is functional, cell-based. The conditions noted are these: MCF7, 48 h.
The test system of the next series is A549. Kind of series: Antiproliferative activity against human A549 cells after 48 hrs by MTS assay. The series is classed as functional, cell-based. As to conditions: A549, 48 h.
In another series the test system is SK-MEL-28. Description: Antiproliferative activity against human SK-MEL-28 cells after 48 hrs by MTS assay. As to conditions: SK-MEL-28, 48 h. The series is classed as functional, cell-based.
The test system of another series is MCF-10A. Description: Cytotoxicity against human MCF10A cells assessed as reduction in cell viability after 48 hrs by MTS assay. The series is classed as cell-based.
The subject of series [6] is MDA-MB-231. Kind of series: Antitumor activity against human MDA-MB-231 cells xenografted in Balb/c nude mouse assessed as tumor growth inhibition at 20 mg/kg, iv administered once daily for 13 days measured 6 hrs post last dose relative to control. The series is classed as functional. The conditions noted are these: MDA-MB-231, iv, read-out: TGI. The essentials:
(§2)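 Female BALB/c nude mice (4–6 weeks) injected subcutaneously with 5×10^6 MDA-MB-231 cells; at ~100 mm3 (length×width²×0.5) randomized (n = 6) and dosed iv by tail vein once daily at 5 or 20 mg/kg in 10% Kolliphor HS 15 in saline, or vehicle; tumor volume and weight measured daily; tumors excised 6 h after final dose, H&E stained.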
In general terms: In xenograft studies the graft and the host belong to different species.

The nature of series [7]: Clearance in Balb/c nude mouse at 1 mg/kg, iv. The series is classed as ADME, organism-based. The conditions noted are these: in vivo.
In series [8] the test system is Mus musculus. Kind of series: Toxicity in Balb/c nude mouse xenografted with human MDA-MB-231 cells assessed as body weight loss at 5 to 20 mg/kg, iv administered once daily for 13 days measured daily during compound dosing. The conditions noted are these: in vivo, 312 h.
A further series has as its system HCT-116. Kind of series: Antiproliferative activity against human HCT116 cells after 48 hrs by MTS assay. The class given is functional, cell-based. As to conditions: HCT-116, 48 h.
A further series concerns A-375. Kind of series: Antiproliferative activity against human A375 cells after 48 hrs by MTS assay. As to conditions: A-375, 48 h. The series is classed as functional, cell-based.
For the next series, the system named is BGC-823. Description: Antiproliferative activity against human BGC823 cells after 48 hrs by MTS assay. The class given is functional, cell-based. As to conditions: BGC-823, 48 h.
Series [9] is described as follows: Volume of distribution in Balb/c nude mouse at 1 mg/kg, iv. The series is classed as ADME, organism-based. The conditions noted are these: in vivo.
Series [10] is described as follows: Half life in Balb/c nude mouse at 1 mg/kg, iv. The series is classed as ADME, organism-based. The conditions noted are these: in vivo.
The next series concerns HepG2. Description: Antiproliferative activity against human HepG2 cells after 48 hrs by MTS assay. The series is classed as functional, cell-based. As to conditions: HepG2, 48 h.
In series [11] the test system is MDA-MB-231. Description: Antiproliferative activity against human MDA-MB-231 cells after 48 hrs by MTS assay. The series is classed as functional, cell-based. As to conditions: MDA-MB-231, 48 h.
For the next series, the system named is SK-MEL-30. Kind of series: Antiproliferative activity against human SK-MEL-30 cells after 48 hrs by MTS assay. As to conditions: SK-MEL-30, 48 h. The class given is functional, cell-based.
For series [12], the system named is MDA-MB-231. Description: Induction of methuosis in human MDA-MB-231 cells assessed as increase in vacuole formation at 10 uM after 24 hrs by phase contrast microscopic analysis relative to control. The series is classed as functional.
In series [13] the test system is MDA-MB-231. Kind of series: Antitumor activity against human MDA-MB-231 cells xenografted in Balb/c nude mouse assessed as tumor growth inhibition at 5 mg/kg, iv administered once daily for 13 days measured 6 hrs post last dose relative to control. The series is classed as functional. As to conditions: MDA-MB-231, iv, read-out: TGI. The essentials: as §2

As to `Cc1ccc(NC(=O)c2cccc(C(F)(F)F)c2)cc1Nc1cc(-c2cccnc2)nc2[nH]ccc12.Cl`, the Activity result with Mus musculus [1], in the series with Mus musculus [2], in the series with Mus musculus [3] and with Mus musculus [4] was “Non-Toxic” in each case.

Broadly, the pIC50 is −log10 of the IC50, conventionally taken in molar units. For orientation: clearance means the rate of elimination divided by the concentration. High values mean a high capacity for elimination, low ones a low capacity for elimination. A word on the Vd: it is a proportionality between amount in the body and measured concentration, not a real space. Higher therefore signals extensive tissue distribution. As a reminder, the half-life is how long it takes for the measured level to halve. Read a high half-life as slow decline. For the molecule `Cc1ccc(NC(=O)c2cccc(C(F)(F)F)c2)cc1Nc1cc(-c2cccnc2)nc2[nH]ccc12`, the Activity with MDA-MB-231 [5] is listed as 99.75%; in the series on Mus musculus [8] it was “Non-Toxic”; in the series on MDA-MB-231 [12], 100%. Further, the pIC50 was 5.64 with MDA-MB-435S; 5.58 with MCF7; 5.72 in the series with A549; 5.86 with SK-MEL-28; less than 5.00 in the series on MCF-10A; 6.00 with HCT-116. Further, the pIC50 with A-375 was 6.49; with BGC-823, 5.81; in the series with HepG2, 5.92; in the series on MDA-MB-231 [11] it was 5.80; with SK-MEL-30, 5.78. Moreover, the inhibition in vivo at 20 mg/kg in the series on MDA-MB-231 [6] stood at 60.1%. The molecule also yielded a clearance in series [7] of 36.5 mL/min/kg. In addition, the Vd in [9] was determined as 15.5 L/kg. The half-life in series [10] was 524 min. Moreover, in the series on MDA-MB-231 [13], the inhibition in vivo at 5 mg/kg is 25.9%.
